Tests used:
HeLa cells = assay: STS-induced apoptosis; assay type: cell-based; conditions: 100 nM STS 20 h without the peptides
In short: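 HeLa cells in DMEM + 10% FBS, grown to 70%–80% confluence. Apoptosis induced with 100 nM staurosporine for 20 h; untreated cells as control. Early apoptosis scored by Annexin V–FITC staining, late apoptosis by TUNEL, as percentage of cells. Means + S.D. from three independent experiments.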

[1] = system: selenite-induced cataracts in rats; assay: Selenite cataract in rat pups; assay type: in vivo, Sprague–Dawley rat; conditions: selenite alone compared with untreated controls

Compound | early-stage apoptosis (% of the cells), inducer alone (HeLa cells; Annexin V–FITC) [%] | late stage apoptosis (% of the cells), inducer alone (HeLa cells; TUNEL) [%] | total soluble lens proteins, selenite alone ([1]; Fig 9B) | lens GSH content, selenite alone ([1]; Fig 9C)
CN[C@@H]1C[C@H]2O[C@@](C)([C@@H]1OC)n1c3ccccc3c3c4c(c5c6ccccc6n2c5c31)C(=O)NC4 [STS, staurosporine] | 14 | 5 | – | –
O=[Se]([O-])[O-].[Na+].[Na+] [sodium selenite] | – | – | reduction | reduction

From PMC4425413 (The Biochemical journal, 2015)
